Legend:
[1] = target: T1, Aurora kinase A (Homo sapiens, UniProt O14965); assay: Inhibition of aurora A kinase (unknown origin) by enzymatic assay
T1 sequence (O14965 whole entry): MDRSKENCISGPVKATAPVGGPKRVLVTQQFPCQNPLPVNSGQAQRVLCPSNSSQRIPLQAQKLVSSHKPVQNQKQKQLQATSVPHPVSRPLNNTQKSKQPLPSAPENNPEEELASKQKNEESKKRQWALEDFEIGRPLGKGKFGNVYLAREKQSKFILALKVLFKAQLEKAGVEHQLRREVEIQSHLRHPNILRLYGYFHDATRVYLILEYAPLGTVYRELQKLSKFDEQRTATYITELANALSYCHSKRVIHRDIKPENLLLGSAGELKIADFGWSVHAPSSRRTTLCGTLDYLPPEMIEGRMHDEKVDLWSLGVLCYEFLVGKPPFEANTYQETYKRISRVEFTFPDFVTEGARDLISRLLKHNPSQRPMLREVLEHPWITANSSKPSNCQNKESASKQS

[2] = Clearance in Sprague-Dawley rat at 1 mg/kg, iv and 3 mg/kg, po administered as cassette dosing; assay type: ADME, organism-based; conditions: in vivo
Procedure, shortened: (§1)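 Cassette dosing in Sprague Dawley rats: iv 1 mg/kg in NMP/PEG200 (3:7) and po 3 mg/kg in CMC/water/Tween (0.5:99:0.5). Dose-normalized values are marked as such.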

[3] = Volume of distribution at steady state in Sprague-Dawley rat at 1 mg/kg, iv and 3 mg/kg, po administered as cassette dosing; assay type: ADME, organism-based; conditions: in vivo, read-out: Vdss; procedure, shortened: as §1
[4] = Mean residence time in Sprague-Dawley rat at 1 mg/kg, iv and 3 mg/kg, po administered as cassette dosing; assay type: ADME, organism-based; conditions: in vivo; procedure, shortened: as §1
[5] = Oral bioavailability in Sprague-Dawley rat at 3 mg/kg administered as cassette dosing; assay type: ADME, organism-based; conditions: in vivo; procedure, shortened: as §1
[6] = tested on: Rattus norvegicus; assay: Dose normalized Cmax in Sprague-Dawley rat at 1 mg/kg, iv and 3 mg/kg, po administered as cassette dosing; assay type: ADME, organism-based; conditions: in vivo; procedure, shortened: as §1
[7] = tested on: Liver microsome; assay: Drug metabolism in rat liver microsomes assessed as pyrazole hydroxylation; assay type: ADME
[8] = tested on: Liver microsome; assay: Drug metabolism in rat liver microsomes assessed as pyrazole N-demethylation; assay type: ADME
[9] = tested on: Liver microsome; assay: Drug metabolism in rat liver microsomes assessed as lactam hydroxylation; assay type: ADME
[10] = tested on: Liver microsome; assay: Drug metabolism in human liver microsomes assessed as pyrazole hydroxylation; assay type: ADME
[11] = tested on: Liver microsome; assay: Drug metabolism in human liver microsomes assessed as pyrazole N-demethylation; assay type: ADME
[12] = tested on: Liver microsome; assay: Drug metabolism in human liver microsomes assessed as lactam hydroxylation; assay type: ADME
[13] = target: T2, Tyrosine-protein kinase SYK (Homo sapiens, UniProt P43405)
[14] = target: T2, Tyrosine-protein kinase SYK; assay: Inhibition of Syk in anti-igM stimulated human Ramos B cells assessed as phospho-BLNK level preincubated for 30 mins followed by anti-IgM stimulation measured after 15 mins by flow cytometric analysis; assay type: cell-based
[15] = target: T2, Tyrosine-protein kinase SYK; assay: Inhibition of Syk in anti-CD32 stimulated CD14+ human monocytes in presence of 90% human blood assessed as phospho-SLP76 level preincubated for 30 mins followed by anti-CD32 stimulation measured after 5 mins by flow cytometric analysis
[16] = tested on: Rattus norvegicus; assay: Dose normalized AUC in Sprague-Dawley rat at 3 mg/kg, po administered as cassette dosing; assay type: ADME, organism-based; conditions: in vivo; procedure, shortened: as §1
[17] = Solubility in pH 6.8 solution; assay type: physicochemical
[18] = Protein binding in human; assay type: ADME, organism-based; conditions: plasma, read-out: PB (converted)
[19] = Half life in rat liver microsomes; assay type: ADME

Structure (SMILES)	IC50 [1] [µM]	clearance [2] [L/h/kg]	Vd [3] [L/kg]	MRT [4] [min]	bioavailability [5] [%]	Cmax/dose [6] [µM]	Drug metabolism [7]	Drug metabolism [8]	Drug metabolism [9]	Drug metabolism [10]	Drug metabolism [11]	Drug metabolism [12]	IC50 [13] [µM]	IC50 [14] [µM]	IC50 [15] [µM]	AUC/dose [16]	solubility [17] [µM]	fraction unbound [18]	half-life [19] [min]
C[C@@H](Oc1cc(-c2cnn(C)c2)cc2nscc12)[C@H]1CNC(=O)O1	≤ 0.1	0.72	1.5	120	100	0.477	metabolite_detected	metabolite_detected	metabolite_detected	metabolite_detected	metabolite_detected	metabolite_detected	–	–	–	–	–	–	–
CN(C)c1ccc(-c2cc3ncccc3c(NCCCN)n2)cc1	–	–	–	–	–	–	metabolite_detected	metabolite_detected	metabolite_detected	metabolite_detected	metabolite_detected	metabolite_detected	–	–	–	–	–	–	–
COc1ccc(-c2cc3ncsc3c(O[C@H](C)[C@H]3CNC(=O)C3)n2)cc1OC	≤ 0.1	3.18	1.2	24	35	0.178	metabolite_detected	metabolite_detected	metabolite_detected	metabolite_detected	metabolite_detected	metabolite_detected	0.005	0.132	0.517	858 nM.hr/(mg/kg)	–	–	–
C[C@@H](Oc1cc(-c2cnn(C(F)F)c2)cc2nscc12)[C@H]1CNC(=O)O1	–	–	–	168	–	0.614	–	–	–	–	–	–	0.016	0.328	0.197	–	–	–	–
C[C@@H](Oc1nc(-c2cnn(C)c2)cc2ncsc12)[C@H]1CNC(=O)C1	–	–	–	42	–	0.103	–	–	–	–	–	–	0.026	0.284	0.538	–	–	–	–
C[C@@H](Oc1nc(-c2cnn(C)c2)cc2nscc12)[C@H]1CNC(=O)C1	0.8	5.16	2.4	30	27	0.109	metabolite_detected	metabolite_detected	metabolite_detected	metabolite_detected	metabolite_detected	metabolite_detected	0.04	0.247	0.29	577 nM.hr/(mg/kg)	> 1000	0.2	34

— ChEMBL document CHEMBL3621151, “Orally bioavailable Syk inhibitors with activity in a rat PK/PD model” (Bioorg Med Chem Lett, 2015)
